Reference: publication PMC7144688 (Cell chemical biology, 2020)

Tests used:
androgen receptor (AR) = assay: AR-mediated transcription assay in MDA-kb2 cells; assay type: cell-based, human; conditions: 0.2 nM DHT, 20 h
Procedure, shortened: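 MDA-kb2 cells carrying a stable androgen/glucocorticoid-responsive firefly luciferase reporter were seeded at 20,000 cells/well in Leibovitz's L-15 with 10% charcoal-stripped FBS (0% CO2) and grown to 80% confluence. Cells were co-treated with DHT and graded test compound for 20 h, lysed in Bright-Glo reagent for 4 min at room temperature, and luminescence was read.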

[1] = target: 6P chaperone complex (Hsp90, Hsp70, Hop, BAG1, Aha1 & Hsp40) refolding of FLuc (Homo sapiens, UniProt O95433+P08238+P0DMV8); assay: In vitro refolding of heat-denatured firefly luciferase by 6P chaperone complex; assay type: biochemical; conditions: 15 μM
Sequence of 6P chaperone complex (Hsp90, Hsp70, Hop, BAG1, Aha1 & Hsp40) refolding of FLuc (O95433 whole entry): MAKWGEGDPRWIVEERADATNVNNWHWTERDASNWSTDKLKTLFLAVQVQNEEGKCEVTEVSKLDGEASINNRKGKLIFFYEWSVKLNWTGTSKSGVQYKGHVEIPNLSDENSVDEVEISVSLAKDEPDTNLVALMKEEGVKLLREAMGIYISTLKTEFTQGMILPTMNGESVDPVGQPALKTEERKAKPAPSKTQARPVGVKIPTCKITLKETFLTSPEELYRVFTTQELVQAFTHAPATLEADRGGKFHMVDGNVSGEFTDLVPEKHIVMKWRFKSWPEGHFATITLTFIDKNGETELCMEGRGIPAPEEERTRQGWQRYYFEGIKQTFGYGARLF
Sequence of 6P chaperone complex (Hsp90, Hsp70, Hop, BAG1, Aha1 & Hsp40) refolding of FLuc (P08238 whole entry): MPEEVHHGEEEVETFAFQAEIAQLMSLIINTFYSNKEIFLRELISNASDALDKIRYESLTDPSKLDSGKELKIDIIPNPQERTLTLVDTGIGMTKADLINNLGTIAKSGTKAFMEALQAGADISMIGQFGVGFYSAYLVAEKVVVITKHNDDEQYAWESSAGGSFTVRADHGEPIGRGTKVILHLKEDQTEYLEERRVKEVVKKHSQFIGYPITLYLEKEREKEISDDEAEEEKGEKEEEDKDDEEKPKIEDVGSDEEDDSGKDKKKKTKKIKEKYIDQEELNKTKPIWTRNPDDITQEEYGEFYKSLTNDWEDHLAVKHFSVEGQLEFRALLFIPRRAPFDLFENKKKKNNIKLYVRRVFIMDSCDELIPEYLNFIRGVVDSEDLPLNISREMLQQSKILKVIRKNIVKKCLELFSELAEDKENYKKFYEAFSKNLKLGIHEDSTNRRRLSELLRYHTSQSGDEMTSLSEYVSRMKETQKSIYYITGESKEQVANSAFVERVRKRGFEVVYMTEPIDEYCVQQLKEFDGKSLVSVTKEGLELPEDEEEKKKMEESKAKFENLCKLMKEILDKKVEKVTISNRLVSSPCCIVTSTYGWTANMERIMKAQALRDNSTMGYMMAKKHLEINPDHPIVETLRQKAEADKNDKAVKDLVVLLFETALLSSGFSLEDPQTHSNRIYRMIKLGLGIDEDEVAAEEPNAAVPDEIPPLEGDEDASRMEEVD
Sequence of 6P chaperone complex (Hsp90, Hsp70, Hop, BAG1, Aha1 & Hsp40) refolding of FLuc (P0DMV8 whole entry): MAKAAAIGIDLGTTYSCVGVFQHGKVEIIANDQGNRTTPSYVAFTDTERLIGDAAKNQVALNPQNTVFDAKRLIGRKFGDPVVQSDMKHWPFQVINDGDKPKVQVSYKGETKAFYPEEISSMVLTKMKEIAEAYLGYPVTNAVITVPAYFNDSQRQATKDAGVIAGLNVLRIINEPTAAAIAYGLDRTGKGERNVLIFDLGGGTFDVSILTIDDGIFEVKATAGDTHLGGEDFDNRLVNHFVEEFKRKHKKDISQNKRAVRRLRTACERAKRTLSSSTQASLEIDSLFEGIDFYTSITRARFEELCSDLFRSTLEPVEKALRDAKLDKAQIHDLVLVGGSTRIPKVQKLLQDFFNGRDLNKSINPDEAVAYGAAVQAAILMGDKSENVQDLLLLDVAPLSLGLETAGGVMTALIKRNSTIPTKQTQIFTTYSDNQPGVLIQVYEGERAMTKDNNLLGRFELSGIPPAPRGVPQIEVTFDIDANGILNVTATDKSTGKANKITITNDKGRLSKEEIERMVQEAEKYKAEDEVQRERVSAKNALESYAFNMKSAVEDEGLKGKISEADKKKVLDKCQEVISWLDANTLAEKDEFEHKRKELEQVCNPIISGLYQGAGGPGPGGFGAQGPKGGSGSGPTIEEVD

[2] = target: Aha1-stimulated Hsp90 (ASH) ATPase activity (Homo sapiens, UniProt O95433+P08238); assay: Aha1-stimulated Hsp90; assay type: biochemical
Sequence of Aha1-stimulated Hsp90 (ASH) ATPase activity (O95433 whole entry): as the sequence (O95433 whole entry) above
Sequence of Aha1-stimulated Hsp90 (ASH) ATPase activity (P08238 whole entry): as the sequence (P08238 whole entry) above

human Hsp90β = human Hsp90β (human, UniProt P08238 1-724); assay: other fluorescence titration
Sequence of human Hsp90β (P08238 whole entry): as above

O=C(Nc1cccc(Cl)c1Cl)C1CCCCC1 [MJC13]
IC50 of AR-dependent luciferase expression (androgen receptor (AR)): similar

C=CCNC1=C2C[C@@H](C)C[C@H](OC)[C@H](O)[C@@H](C)/C=C(\C)[C@H](OC(N)=O)[C@@H](OC)/C=C\C=C(/C)C(=O)NC(=CC1=O)C2=O [17-AAG]
IC50 of AR-dependent luciferase expression (androgen receptor (AR)): better than that of the Hsp90i 17-AAG

CCn1c(=O)/c(=C2\Sc3cc(Cl)ccc3N2C)s/c1=C\c1scc[n+]1Cc1ccccc1.[Cl-] [JG98]
effect on FLuc refolding [1]: completely block

COC1=C2C[C@@H](C)C[C@H](OC)[C@H](O)[C@@H](C)/C=C(\C)[C@H](OC(N)=O)[C@@H](OC)/C=C\C=C(/C)C(=O)NC(=CC1=O)C2=O [GA, geldanamycin]
activity in ASH assay (screen) [2]: failed to completely inhibit the ASH activity | reduction in FLuc refolding [1]: 25%

B1: acrylodan-labeled CTD of Aha1 (domain or fragment, human, UniProt O95433 164-338, looked up)
chain: ILPTMNGESVDPVGQPALKTEERKAKPAPSKTQARPVGVKIPTCKITLKETFLTSPEELYRVFTTQELVQAFTHAPATLEADRGGKFHMVDGNVSGEFTDLVPEKHIVMKWRFKSWPEGHFATITLTFIDKNGETELCMEGRGIPAPEEERTRQGWQRYYFEGIKQTFGYGARLF
modifications: acrylodan on cysteine residues
binding result (human Hsp90β): binds
